Experimental data from the M2OR odorant receptor database.

What was measured:
Conditions in all cases: stereoisomer not certain
UniProt Q8VF52 = target: T1, UniProt Q8VF52
T1 sequence (whole entry): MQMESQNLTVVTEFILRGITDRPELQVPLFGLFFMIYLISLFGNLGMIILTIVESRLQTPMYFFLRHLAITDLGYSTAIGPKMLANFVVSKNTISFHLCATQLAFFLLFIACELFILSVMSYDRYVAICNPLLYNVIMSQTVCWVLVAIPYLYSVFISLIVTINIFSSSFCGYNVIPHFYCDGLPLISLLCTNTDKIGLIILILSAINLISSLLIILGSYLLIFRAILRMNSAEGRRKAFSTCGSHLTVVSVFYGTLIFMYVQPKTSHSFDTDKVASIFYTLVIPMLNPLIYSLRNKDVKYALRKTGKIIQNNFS
Method in brief: (§1)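 Whether a receptor–molecule pair is responsive (active) rests on the original authors' judgment that its measured signal was statistically different from baseline. Pairs without that judgment are non-responsive (inactive). Sources used varied assay methods, commonly transient luciferase assays in mammalian cell lines.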

UniProt Q8VFG6 = target: T2, UniProt Q8VFG6
T2 sequence (whole entry): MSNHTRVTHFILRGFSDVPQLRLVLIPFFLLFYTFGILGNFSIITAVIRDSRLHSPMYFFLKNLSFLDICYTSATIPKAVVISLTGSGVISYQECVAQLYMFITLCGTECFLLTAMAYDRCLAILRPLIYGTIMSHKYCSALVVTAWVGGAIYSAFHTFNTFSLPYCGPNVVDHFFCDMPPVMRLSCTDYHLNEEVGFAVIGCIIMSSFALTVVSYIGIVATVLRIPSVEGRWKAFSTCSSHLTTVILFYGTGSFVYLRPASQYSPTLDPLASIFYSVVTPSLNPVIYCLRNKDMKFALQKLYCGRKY
Method in brief: as §1

UniProt Q8VFZ6 = target: T3, UniProt Q8VFZ6
T3 sequence (whole entry): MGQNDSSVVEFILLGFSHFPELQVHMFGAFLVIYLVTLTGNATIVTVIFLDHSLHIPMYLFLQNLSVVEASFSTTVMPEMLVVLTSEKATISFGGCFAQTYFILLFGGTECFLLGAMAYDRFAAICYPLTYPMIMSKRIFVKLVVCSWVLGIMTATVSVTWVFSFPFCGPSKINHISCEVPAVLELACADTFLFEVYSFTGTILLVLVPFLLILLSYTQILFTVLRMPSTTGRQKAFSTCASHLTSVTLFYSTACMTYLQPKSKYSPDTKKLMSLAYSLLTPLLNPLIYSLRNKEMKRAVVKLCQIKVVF
Method in brief: as §1

UniProt Q8VG01 = target: T4, UniProt Q8VG01
T4 sequence (whole entry): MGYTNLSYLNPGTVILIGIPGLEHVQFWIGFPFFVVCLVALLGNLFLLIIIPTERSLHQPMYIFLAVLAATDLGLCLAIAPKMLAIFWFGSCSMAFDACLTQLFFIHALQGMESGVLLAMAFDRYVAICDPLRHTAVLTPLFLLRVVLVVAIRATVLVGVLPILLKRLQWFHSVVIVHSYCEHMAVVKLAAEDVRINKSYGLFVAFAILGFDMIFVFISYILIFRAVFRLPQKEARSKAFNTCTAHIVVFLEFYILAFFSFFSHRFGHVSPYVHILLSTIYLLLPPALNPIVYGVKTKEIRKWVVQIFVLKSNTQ
Method in brief: as §1

UniProt Q8VG22 = target: T5, UniProt Q8VG22
T5 sequence (whole entry): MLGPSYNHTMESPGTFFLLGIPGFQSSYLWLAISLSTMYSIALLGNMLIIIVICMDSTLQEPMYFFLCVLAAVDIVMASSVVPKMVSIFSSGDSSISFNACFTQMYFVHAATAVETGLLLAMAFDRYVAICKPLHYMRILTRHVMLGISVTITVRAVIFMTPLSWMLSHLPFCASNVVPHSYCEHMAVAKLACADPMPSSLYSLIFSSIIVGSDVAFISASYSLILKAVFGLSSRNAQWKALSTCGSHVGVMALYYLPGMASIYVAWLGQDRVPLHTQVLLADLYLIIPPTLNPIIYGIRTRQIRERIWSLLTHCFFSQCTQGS
Method in brief: as §1

UniProt Q8VG49 = target: T6, UniProt Q8VG49
T6 sequence (whole entry): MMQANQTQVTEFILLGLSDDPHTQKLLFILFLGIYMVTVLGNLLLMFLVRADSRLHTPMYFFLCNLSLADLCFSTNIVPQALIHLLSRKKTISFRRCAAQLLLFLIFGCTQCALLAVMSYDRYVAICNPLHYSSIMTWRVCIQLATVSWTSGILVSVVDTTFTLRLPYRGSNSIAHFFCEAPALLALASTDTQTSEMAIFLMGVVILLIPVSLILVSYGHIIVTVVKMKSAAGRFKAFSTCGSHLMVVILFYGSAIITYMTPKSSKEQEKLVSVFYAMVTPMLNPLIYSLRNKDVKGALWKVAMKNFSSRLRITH
Method in brief: as §1

UniProt Q8VG77 = target: T7, UniProt Q8VG77
T7 sequence (whole entry): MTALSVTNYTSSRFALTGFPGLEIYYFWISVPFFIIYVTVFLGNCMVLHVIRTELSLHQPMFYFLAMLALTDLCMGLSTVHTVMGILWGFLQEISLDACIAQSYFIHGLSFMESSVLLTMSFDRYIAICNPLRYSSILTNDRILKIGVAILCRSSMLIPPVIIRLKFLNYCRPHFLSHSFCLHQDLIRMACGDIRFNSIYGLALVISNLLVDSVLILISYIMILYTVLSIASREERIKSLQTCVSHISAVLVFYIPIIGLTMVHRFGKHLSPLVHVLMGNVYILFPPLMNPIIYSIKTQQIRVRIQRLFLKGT
Method in brief: as §1

UniProt Q8VG96 = target: T8, UniProt Q8VG96
T8 sequence (whole entry): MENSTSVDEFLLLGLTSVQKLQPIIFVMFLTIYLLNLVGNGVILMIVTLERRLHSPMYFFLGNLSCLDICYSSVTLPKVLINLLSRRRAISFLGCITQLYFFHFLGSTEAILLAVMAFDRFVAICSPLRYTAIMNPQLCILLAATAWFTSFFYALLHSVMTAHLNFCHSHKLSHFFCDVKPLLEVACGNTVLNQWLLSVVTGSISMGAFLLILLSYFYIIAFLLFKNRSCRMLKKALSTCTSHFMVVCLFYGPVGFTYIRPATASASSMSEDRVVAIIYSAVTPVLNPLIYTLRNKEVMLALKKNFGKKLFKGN
Method in brief: as §1

UniProt Q8VGC6 = target: T9, UniProt Q8VGC6
T9 sequence (whole entry): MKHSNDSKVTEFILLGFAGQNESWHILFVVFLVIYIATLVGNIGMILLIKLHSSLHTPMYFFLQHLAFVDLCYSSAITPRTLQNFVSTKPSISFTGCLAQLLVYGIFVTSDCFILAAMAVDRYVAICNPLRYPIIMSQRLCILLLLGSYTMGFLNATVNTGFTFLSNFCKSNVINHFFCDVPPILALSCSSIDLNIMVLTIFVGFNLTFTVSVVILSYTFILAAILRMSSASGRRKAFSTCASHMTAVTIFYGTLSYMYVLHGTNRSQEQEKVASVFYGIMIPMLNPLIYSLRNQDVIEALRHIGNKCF
Method in brief: as §1

UniProt Q8VGD7 = target: T10, UniProt Q8VGD7
T10 sequence (whole entry): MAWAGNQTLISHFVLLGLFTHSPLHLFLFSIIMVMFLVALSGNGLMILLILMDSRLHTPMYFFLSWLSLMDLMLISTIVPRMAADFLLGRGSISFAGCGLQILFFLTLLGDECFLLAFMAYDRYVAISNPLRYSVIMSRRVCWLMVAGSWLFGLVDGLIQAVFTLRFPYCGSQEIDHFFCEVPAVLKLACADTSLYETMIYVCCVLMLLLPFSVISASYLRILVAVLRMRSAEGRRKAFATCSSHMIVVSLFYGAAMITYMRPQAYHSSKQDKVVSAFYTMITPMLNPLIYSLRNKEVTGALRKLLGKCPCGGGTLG
Method in brief: as §1

UniProt Q8VGH1 = target: T11, UniProt Q8VGH1
T11 sequence (whole entry): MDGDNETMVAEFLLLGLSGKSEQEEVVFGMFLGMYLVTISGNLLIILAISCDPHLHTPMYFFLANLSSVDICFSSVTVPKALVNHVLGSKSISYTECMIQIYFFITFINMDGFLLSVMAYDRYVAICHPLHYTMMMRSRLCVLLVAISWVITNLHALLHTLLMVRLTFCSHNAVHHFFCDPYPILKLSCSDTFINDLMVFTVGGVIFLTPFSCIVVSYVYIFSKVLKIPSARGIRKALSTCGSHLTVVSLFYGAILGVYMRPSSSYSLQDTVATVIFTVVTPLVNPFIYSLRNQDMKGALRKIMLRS
Method in brief: as §1

UniProt Q8VGJ1 = target: T12, UniProt Q8VGJ1
T12 sequence (whole entry): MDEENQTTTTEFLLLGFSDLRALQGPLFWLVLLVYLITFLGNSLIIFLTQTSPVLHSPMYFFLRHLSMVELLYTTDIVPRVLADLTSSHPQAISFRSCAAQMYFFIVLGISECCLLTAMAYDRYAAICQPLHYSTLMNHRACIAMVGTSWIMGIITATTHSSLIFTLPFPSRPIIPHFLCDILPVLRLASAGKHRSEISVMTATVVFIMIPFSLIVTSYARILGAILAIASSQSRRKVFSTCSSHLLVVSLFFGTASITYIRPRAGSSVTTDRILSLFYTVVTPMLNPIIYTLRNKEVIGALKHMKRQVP
Method in brief: as §1

Measured: odorant receptor agonist call;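 note: active if original authors judged signal statistically different from baseline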

C=CCc1ccccc1
inactive: all assays above
